# From PubChem
# CRFR2-BP antag = CRF-BP/CRF-R2 complex antagonism; actives 0.59% (n = 350,000); inhibition, % at 11.8 µM; HEK293 CRF-R2/CRF-BP, CRF-induced calcium fluorescence;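 active = inhibition of the ligand-induced calcium signal above about 50% at the single tested concentration, limit read from the data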
# CendR NRP1 mod = NRP-1/CendR interaction modulation; inhibition, % at 25 µM; FAM-RPARPAR peptide binding to NRP-1, fluorescence polarization; actives 0.85% (n = 360,000);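 active = inhibition or corrected inhibition above about 18%, plus a signal ratio from 0.5 to 1.5, limit read from the data, passing the limit was not always enough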
# KLK7 zymogen act = activates the human kallikrein-7 zymogen | AID 652039 | actives 0.9% (n = 370,000) | P49862 | activation, % at 7 µM | purified proKLK7, EDANS-DABCYL substrate fluorescence; 100% is mature enzyme control, 0% vehicle;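 active = activation above the mean of all tested compounds plus 3 SD, computed per campaign excluding outliers beyond control limits, cut at about 13% in these data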
# Target sequence (P49862 whole entry, looked up): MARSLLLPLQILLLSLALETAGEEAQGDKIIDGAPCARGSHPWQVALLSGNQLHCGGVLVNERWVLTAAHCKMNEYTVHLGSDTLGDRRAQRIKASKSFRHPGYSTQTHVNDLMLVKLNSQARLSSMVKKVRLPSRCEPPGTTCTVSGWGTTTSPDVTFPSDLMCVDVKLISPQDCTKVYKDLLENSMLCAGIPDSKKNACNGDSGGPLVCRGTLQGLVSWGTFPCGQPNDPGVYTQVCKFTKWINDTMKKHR
# DDE Tn6 FP inh = DD(E)-Tn6 binding inhibition, primary FP screen. P02675. Fibrin DD(E) TRITC-Tn6 fluorescence polarization displacement. inhibition, % at 8.3 µM. actives 0.21% (n = 370,000);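 active = inhibition above a per-campaign cutoff: mean of compounds within control limits plus 3 SD, cut at about 15% in these data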;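 also: 0% = median of all compound wells on the plate and 100% = blocking peptide control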
# CRFBP-R2 agonist = agonists of human CRF-binding protein/CRF-R2 receptor complex | HEK293 CRF-R2/CRF-BP, calcium dye fluorescence (FLIPR); percent of saturating CRF peptide response | activation, % at 13.2 µM | actives 0.46% (n = 350,000);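 active = activation of at least 50%, plus an integration ratio under a set limit after plate pattern correction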;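 also: plate controls were neutral control wells without compound for no effect and CRF at EC100 for full effect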
# Tn7 DDE FP = disrupts Tn7 cyclic peptide binding to fibrin D-Dimer-E complex; P02675; FP displacement of FITC-Tn7 peptide from fibrin DD(E); 0% = median of compound wells per plate; inhibition, % at 8.3 µM; actives 0.13% (n = 370,000); AID 720508;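 active = inhibition above the mean of compounds falling within the control limits plus 3 SD of them, cut at about 14% in these data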;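 also: 0% = plate median of compound wells and 100% = 10 µM Aha-Tn7 peptide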
#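 system = human fibrin DD(E) protein | quantity = DD(E) 2 µM final | medium = Tris/NaCl/CaCl2 buffer, pH 7.8 | also added = labelled Tn7 tracer, 0.1 µM | compound dosing = single point at 8.3 µM | timing = compound with protein 10 min, then 3 h after probe, room temperature | signal = FP measurement | benchmarks = Aha-Tn7 high control | repeats = one replicate per compound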
# Starred values were filed as active, the others as inactive; nt = not tested or not shown. Sampled rows, rich in hits. Any-hit rate of the full collection: about 2.9%.
SMILES,CRFR2-BP antag,CendR NRP1 mod,KLK7 zymogen act,DDE Tn6 FP inh,CRFBP-R2 agonist,Tn7 DDE FP
CCN(CC)c1ccc2c(c1)OC(N)=C(C#N)C2c1cccnc1 (stereo not drawn),-183,74,1,6,181*,-28
CC(C)Oc1ccc(/C=N/NC(=O)C(CSCc2ccccc2)NC(=O)c2ccc([N+](=O)[O-])cc2)cc1 (stereo not drawn),-46,7,nt,nt,104*,nt
N#Cc1c(-c2ccccc2F)cc(-c2cccnc2)nc1N,9,-4,9,1,1,-6
O=C(O)C(=O)/C(=C\c1cccc2ccccc12)c1ccc2ccccc2n1,-138,-94,-3,5,96*,6
CC12CC3CC(C1)CC(C(=O)NNC(=O)c1ccncc1)(C3)C2,4,4,0,8,0,6
O=C(Cn1cnc2c(oc3ccccc32)c1=O)NCc1ccccc1,35,-6,-1,1,0,4
O=C(c1ccccc1)N1CCC2CCN(S(=O)(=O)c3ccccc3)CC21 (stereo not drawn),nt,nt,0,-3,nt,3
CSCCC(NC(=O)c1cccc(C)c1)C(=O)NNC(=O)c1cccs1 (stereo not drawn),66*,14,0,4,0,-3
O=C(/C=C(\Nc1cc(Cl)c(F)c(Cl)c1)c1ccccc1)c1ccccc1,nt,nt,0,3,nt,6
Cc1ccccc1NS(=O)(=O)c1c(C(=O)N2CCCCCC2)c(C)n(C)c1C,-6,12,0,-3,0,-6
Cc1ccc(N=C2NC(=O)/C(=C/c3cccnc3)S2)c(C)c1,4,0,0,-3,0,-2
O=C(Nc1cccc(Cl)c1)c1cc(N=Nc2ccc([N+](=O)[O-])cc2Cl)ccc1O,69*,18,-1,-5,31,4
COC(=O)C1CN(Cc2ccc(Cl)cc2)CCS(=O)(=O)N1Cc1cn(Cc2ccccc2)nn1 (stereo not drawn),nt,nt,1,-8,nt,-3
O=C(NCCc1ccccc1)C1CCCN(S(=O)(=O)c2cccc3nonc23)C1 (stereo not drawn),-13,0,0,6,-1,14*
CN(CCOC(=O)C1c2ccccc2Oc2ccccc21)C(C)(C)C,50*,11,nt,nt,0,nt
CNc1nc(N)c([N+](=O)[O-])c(Nc2cccc(OC)c2)n1,nt,nt,nt,-2,nt,-9
C=CCn1c(SCc2ccc(Cl)cc2)nc2c1c(=O)[nH]c(=O)n2C,-12,26*,0,-4,-3,-1
COCc1[nH]nc2c1C(c1ccc(C)cc1)N(Cc1ccccc1)C2=O (stereo not drawn),nt,nt,0,5,nt,13
O=C(Nc1cc(Br)ccc1O)c1cc(-c2ccc3c(c2)OCO3)on1,70*,-7,-1,-8,-2,-3
CCOc1cc(-c2ccc(N)c(OCC)c2)ccc1N,3,43*,0,-3,4,1
CCCCN1C(=O)/C(=C/C=C2\Oc3ccccc3N2CC)SC1=S,-365,131,0,1,287*,0
COc1c(O)cc2oc(-c3ccc(O)cc3)cc(=O)c2c1O,0,7,1,-6,-6,8
CC(C)(C)c1ccc(S(=O)(=O)N2CCC(c3cn4ccccc4n3)CC2)cc1,nt,nt,-1,5,nt,-11
Cc1ccc(NC(=O)c2nc(S(=O)(=O)Cc3ccccc3)ncc2Cl)cc1,44,1,-1,-7,1,-3
COCCCNC(=O)C[C@@H]1C[C@@]2(C(=O)OC)CC(C)(C)CC=C2N(Cc2cccc3ccccc23)C1=O,nt,24*,0,-5,nt,-1
SMILES,CRFR2-BP antag,CendR NRP1 mod,KLK7 zymogen act,DDE Tn6 FP inh,CRFBP-R2 agonist,Tn7 DDE FP
Cc1cccc(-c2cccc3nccn23)c1,nt,1,11,5,nt,-6
O=C(NCc1ccco1)/C(=C/c1cccc(C(F)(F)F)c1)c1nc2ccccc2[nH]1,-10,-11,-1,-3,0,5
COc1cccc(-c2nnc(Nc3nc4c(F)cccc4s3)o2)c1,24,33*,-4,4,-1,6
CC/S(=N\S(=O)(=O)c1ccc(C)cc1)c1ccccc1 (stereo not drawn),12,-11,0,-3,-3,1
C=CCN1C(c2cccc(C(F)(F)F)c2)=CS/C1=C(/C#N)c1nnc(N2CCOCC2)n1-c1ccccc1,-2,-6,0,-7,108*,-6
CCN1CCc2nc3sc(C(=O)N4CCc5ccccc5C4)c(N)c3cc2C1,-3,-19,-1,2,0,-7
COC(=O)NN1C(=O)C(c2ccccc2)=C(c2ccc(Cl)cc2)C1=O,51*,9,0,-1,-4,5
O=C(NCc1cccc(F)c1)c1cccc(OC2CCN(C(=O)C3CC3)CC2)c1,-3,24*,0,4,-1,5
COCCCNS(=O)(=O)c1ccc2c3c(cccc13)C(=O)S2,-5,29*,-2,2,3,4
CCOC(=O)c1cc2c(=O)n3ccccc3nc2n(C(C)C)c1=NC(=O)c1c(-c2ccccc2Cl)noc1C,1,-16,-8,-7,7,0
COC1=C/C(=C/c2c(N)n3cc(C)sc3nc2=O)C=CC1=O,-70,-188,7,6,61*,-1
CC1=C(C(=O)N2CCOCC2)CC(CC(=O)NCCc2ccccn2)C(=O)N1Cc1ccccc1 (stereo not drawn),nt,26*,0,4,nt,-4
OCCCNc1nc(-c2ccccc2)c2cc(Br)ccc2n1,-25,-14,2,5,9,-5
CCOC(=O)C1=C(C)N(CCCC(=O)O)C(=O)NC1c1ccc(OC)cc1 (stereo not drawn),10,26*,0,-2,-2,-1
CC1(c2ccc(OC(F)F)cc2)NC(=O)N(CC(=O)Nc2cccc(S(N)(=O)=O)c2)C1=O (stereo not drawn),-24,0,0,7,-2,1
COCC(C)n1c(C)cc(C(=O)COC(=O)c2ccc3c(c2)NC(=O)CS3)c1C (stereo not drawn),8,30*,1,1,0,6
C=CCN1[C@@H](C)COc2cccc(N3CCSCC3)c2S1(=O)=O,nt,nt,-1,11,nt,-7
COC(=O)c1cn(NC(=O)c2ccc(F)cc2)c(=O)c2ccccc12,105*,1,0,1,0,-3
COC(=O)C1CN(Cc2ccc(F)cc2)CCS(=O)(=O)N1Cc1cn(Cc2ccc(F)cc2)nn1 (stereo not drawn),nt,nt,0,-1,nt,1
COc1ccc(N(CC(=O)NN=C2CCCC2)S(=O)(=O)c2ccccc2)cc1Cl,-100,11,0,1,80*,6
N#C/C(=C\c1ccc(OC(=O)c2ccc(Cl)s2)cc1)c1nc2ccccc2[nH]1,3,39*,0,1,0,2
